Results pooled from the literature.
Compare with care: the assays were run in different laboratories.
Mc1r: Melanocyte-stimulating hormone receptor (Mc1r, Mus musculus, UniProt Q01727)
PSMB8: Proteasome subunit beta type-8 (PSMB8, Homo sapiens, UniProt P28062)
GCGR: Glucagon receptor (GCGR, Homo sapiens, UniProt P47871)

SMILES	target	observed	action	method	setting	measurement	value
N=C(N)NCCC[C@H](NC(=O)[C@H](CC(=O)O)NC(=O)[C@@H](N)Cc1c[nH]c2ccccc12)C(=O)N[C@@H](Cc1ccccc1)C(=O)NCC(=O)O	Mc1r	reporter gene	agonist	–	–	EC50	> 100 µM
CCOc1ccc2c(-c3cc(C)nc(Nc4cc(OC)cc(C(F)(F)F)c4)n3)cnn2n1	Dual specificity tyrosine-phosphorylation-regulated kinase 1A (DYRK1A, Homo sapiens, UniProt Q13627)	enzyme activity	inhibitor	–	–	IC50	> 10 µM
Cc1ncc(C(=O)N[C@@H](CC(C)C)C(=O)N[C@@H](CCC2CCCCC2)C(=O)N[C@H](/C=C/S(C)(=O)=O)Cc2ccc(CN)cc2)s1	PSMB8	enzyme activity	inhibitor	–	lysate	IC50	3.98 µM
CC1=C(/C=C/C(C)=C/C=C/C(C)=C/C=O)C(C)(C)CCC1	Cellular retinoic acid-binding protein 2 (CRABP2, Homo sapiens, UniProt P29373, R133K/Y135F)	binding	–	fluorescence	–	Kd	0.12 µM
N#Cc1ccc(COc2cccc(C3CCN(Cc4nc5ccc(C(=O)O)cc5n4C[C@@H]4CCO4)CC3)n2)c(F)c1	GCGR	cAMP	agonist	–	–	EC50	> 20 µM
CSCC[C@H](NC(=O)[C@@H](NC(=O)[C@@H](N)Cc1ccc(O)cc1)C(C)C)C(=O)NCC(=O)O	Mc1r	reporter gene	agonist	–	–	EC50	> 100 µM
Cc1ncc(C(=O)N[C@@H](CC2CCC3CCCCC3C2)C(=O)N[C@@H](CC(C)C)C(=O)N[C@H](/C=C/S(C)(=O)=O)Cc2ccc(CN)cc2)s1 (some centres unmarked)	PSMB8	enzyme activity	inhibitor	–	lysate	IC50	> 10 µM
CN1CCN(c2ccc(Nc3ncc4cc(C#N)c(=O)n(C5CCCC5)c4n3)cc2)CC1	Dual specificity tyrosine-phosphorylation-regulated kinase 1B (DYRK1B, Homo sapiens, UniProt Q9Y463)	enzyme activity	inhibitor	–	–	IC50	0.238 µM
Cc1ncc(C(=O)N[C@@H](CC(C)C)C(=O)N[C@@H](CC(C)C)C(=O)N[C@H](/C=C/S(C)(=O)=O)Cc2ccc(CN)cc2)s1	PSMB8	enzyme activity	inhibitor	–	lysate	IC50	> 10 µM
N=C(N)NCCC[C@H](N)C(=O)N[C@@H](Cc1ccccc1)C(=O)NCC(=O)O	Mc1r	reporter gene	agonist	–	–	EC50	> 100 µM
CC(C)C[C@H](NC(=O)[C@H](Cc1ccccc1)N=[N+]=[N-])C(=O)N[C@@H](CC(F)(F)F)C(=O)N[C@H](/C=C/S(C)(=O)=O)Cc1ccc(CN)cc1	PSMB8	enzyme activity	inhibitor	–	lysate	IC50	1.83 µM
CC[C@H](C)[C@H](NC(=O)[C@H](CO)NC(=O)[C@H](Cc1ccc(O)cc1)NC(=O)[C@H](CC(=O)O)NC(=O)[C@H](CO)NC(=O)[C@@H](NC(=O)[C@H](Cc1ccccc1)NC(=O)[C@@H](NC(=O)CNC(=O)[C@H](CCC(=O)O)NC(=O)[C@H](C)NC(=O)[C@@H](N)Cc1ccc(O)cc1)[C@@H](C)O)[C@@H](C)CC)C(=O)N[C@@H](C)C(=O)N[C@@H](CCSC)C(=O)N[C@@H](CC(=O)O)C(=O)N[C@@H](CCCCN)C(=O)N[C@H](C(=O)N[C@@H](Cc1c[nH]cn1)C(=O)N[C@@H](CCC(N)=O)C(=O)N[C@@H](CCC(N)=O)C(=O)N[C@@H](CC(=O)O)C(=O)N[C@@H](Cc1ccccc1)C(=O)N[C@H](C(=O)N[C@@H](CC(N)=O)C(=O)N[C@@H](Cc1c[nH]c2ccccc12)C(=O)N[C@@H](CC(C)C)C(=O)N[C@@H](CC(C)C)C(=O)N[C@@H](C)C(=O)N[C@@H](CCC(N)=O)C(=O)N[C@@H](CCCCN)C(=O)NCC(=O)N[C@@H](CCCCN)C(=O)N[C@@H](CCCCN)C(=O)N[C@@H](CC(N)=O)C(=O)N[C@@H](CC(=O)O)C(=O)N[C@@H](Cc1c[nH]c2ccccc12)C(=O)N[C@@H](CCCCN)C(=O)N[C@@H](Cc1c[nH]cn1)C(=O)N[C@@H](CC(N)=O)C(=O)N[C@H](C(=O)N[C@H](C(=O)N[C@@H](CCC(N)=O)C(=O)O)[C@@H](C)O)[C@@H](C)CC)C(C)C)[C@@H](C)CC	GCGR	reporter gene	agonist	luciferase	–	EC50	0.501 µM
N=C(N)NCCC[C@H](NC(=O)[C@H](CC(=O)O)NC(=O)[C@H](Cc1c[nH]c2ccccc12)NC(=O)[C@H](CCCNC(=N)N)NC(=O)[C@H](Cc1ccccc1)NC(=O)[C@H](Cc1c[nH]cn1)NC(=O)CN)C(=O)N[C@@H](Cc1ccccc1)C(=O)NCC(=O)O	Mc1r	reporter gene	agonist	–	–	EC50	7.86 µM
C[C@@H]1NC(=O)[C@H](CCCNC(=N)N)NC(=O)[C@H](Cc2ccccc2)NC(=O)[C@H](Cc2ccccc2)NC(=O)[C@H](CCCNC(=N)N)NC(=O)[C@@H]2CCCN2C(=O)[C@H]2CCCN2C(=O)[C@H](Cc2ccccc2)NC1=O	Mc1r	reporter gene	agonist	–	–	EC50	> 100 µM
